Experiments:
[1] = test system: GFP-Wingless; test: Colocalisation with morphotrap-enriched GFP-Wingless in wing discs; format: in vivo, Drosophila; conditions: n=4 (Dlp^ΔGPI-V5), n=13 (ApoL), n=10 (Hrs)
Summary of the method: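 For ApoL and Hrs, morphotrap is driven by dpp-Gal4 and the endogenous proteins are immunostained. For Dlp ΔGPI-V5, morphotrap is driven by dpp-LexA and Dlp by wg-Gal4, limited to 24 h with Gal80ts (18°C rearing, 29°C shift). Confocal imaging; colocalisation scored where domains intersect; SD; three repeats.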

[2] = test system: GFP-Wingless; test: Solubilisation of GFP-Wingless in serum-free S2 cell medium; format: cell-based, Drosophila; conditions: conditioned medium from S2 cells expressing Dlp^ΔGPI-V5 added to S2 cells expressing GFP-Wingless, 12hrs, concentrated 20-fold, Western blot
[3] = test system: Wingless; conditions: ref [13],[14]; cited from earlier work

B1: Dlp^ΔGPI: secreted form of Dlp lacking its membrane anchor, amino acids 53-723 (protein)
chain: PQVAALAAPNPAGGVAGSSIIDQFSPNCSAVTHIFQARGIDAIEIPQKPSNERVLRYCESPSVGTCCTYNMETRMAMQSRQQLEGHTKDQISRMSGILGSKATKFKDIFTALLKESRTQFNSMFIRTYGVIYERNSYVFSDLFKELETYFANGRVDLLEVMDKFFNTLYQKMFTVLNTQYTFDENYMRCVSEHMKELKPFGDVPDKLSVQIKRSFVATRTYGQALTTASEVAKKVLNVRLNADCTGALTKMQHCGACKGYTEKPCTNYCVNVIKGCLHYQHEFDSEWENFAMAMDKVAERLLGSFNIVMVVEPLNIKISEAIMNFQDSGQDITNRVFQGCGRPKLKKMKRSISPKLQGVQILNARSPVEADTLDIDETLDEAIVLRERRAAEPGSQETSAQQSQEQGVGKSGNGGGGGGGNNRRQQQRRKQQQQRRKQQNNRDDNDDDDNESGGGREPILDRIVRDIRQRVKDYKKFWSNLPHSVCSNEDIASSSDVDGMCWNGHTIDRYMHSITTEHGSNPEFTGNPASTKQTAQMASQLSHLKNAIVHLRNAYNGQDVEWSEQEELPYAGSGAGSGSGSEDDEDDDEGSGLGPFEPSHKPDVERPSVDADNDDDEDAGGRGHMPTHTSRPTSGVDDKNPLIHTTHFDQDHNDLDEDHRQLDEDEDTDAG
modifications: left off: V5, C-terminal, kept
- colocalisation with morphotrap-enriched GFP-Wingless [1]: colocalizes
- solubilisation of GFP-Wingless, added conditioned medium [2]: A similar effect was seen
- solubilisation of GFP-Wingless, added conditioned medium ([2]; listed as Dlp^ΔGPI-V5): stabilises GFP-Wingless in solution
- binding to Wingless [3]: known to bind Wingless
